Legend:
[1] = Therapeutic index is the ratio of LD50 to ED90
Summary of the method: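 In female Balb-C mice bearing subcutaneous ADJ/PC6 tumor, dosed ip or po at 5, 25, 125 and 625 mg per kg (six animals per dose). Therapeutic index is the 50% lethal dose divided by the dose causing 90% tumor regression (LD50/ED90).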

Mus musculus [2] = experiment: Antitumor activity against ADJ/PC6 tumor subcutaneously implanted into female intraperitoneal compound administration; type: functional, organism-based
Summary of the method: (§1)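 ADJ/PC6 plasmacytoma implanted subcutaneously in female Balb-C mice, with compound given by intraperitoneal injection. Four dose levels were tested (5, 25, 125 and 625 mg per kg), six mice per dose. LD50 is the 50% lethal dose, ED90 is the dose giving 90% tumor regression, and therapeutic index = LD50/ED90.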

Mus musculus [3] = experiment: Compound was screened for antitumor activity against ADJ/PC6 tumor subcutaneously implanted into female intraperitoneal compound administration; type: functional, organism-based; summary of the method: as §1

Substance	TI [1]	also measured
CISPLATIN [listing 1 of 2 here]	8.1	–
CISPLATIN [listing 2 of 2 here]	–	LD50 (Mus musculus [2]): 13 mg/kg
cis-dichloro(cis-5,6-diamino-1,3-dioxepane)platinum (II) [listing 1 of 2 here]	4.1	–
cis-dichloro(cis-5,6-diamino-1,3-dioxepane)platinum (II) [listing 2 of 2 here]	–	LD50 (Mus musculus [3]): 41.5 mg/kg

Source: ChEMBL document CHEMBL1124437, “Analogues of cisplatin derived from diaminodideoxytetritols. Synthesis and activity against the ADJ/PC6 plasmacytoma in mice” (J Med Chem, 1989)
